From ChEMBL document CHEMBL1143772, “Samarium(II) promoted stereoselective synthesis of antiproliferative cis-beta-alkoxy-gamma-alkyl-gamma-lactones” (2007)

How the values were obtained:
Format in all cases: functional
A2780 = experiment: Antiproliferative activity against human A2780 cells after 48 hrs by SRB assay; conditions: A2780, 48 h; for CC50: read-out: LC50 (the source's name)
Procedure, shortened: (§1)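 NCI protocol, SRB read-out after 48 h continuous drug exposure; top test concentration 100 µM. A dose–response curve gives percentage growth (PG). GI50, TGI and LC50 are the concentrations at PG +50, 0 and −50. Values in µM, means of two to four experiments with standard deviation.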

SW1573 = experiment: Antiproliferation activity against human SW1573 cells after 48 hrs by SRB assay; conditions: SW1573, 48 h; procedure, shortened: as §1
WiDr = experiment: Antiproliferation activity against human WiDr cells after 48 hrs by SRB assay; conditions: for CC50: read-out: LC50 (the source's name); procedure, shortened: as §1

Compound | GI50 (A2780) [µM] | GI50 (SW1573) [µM] | LC50 (concentration giving 50% net cell kill) (SW1573) [µM] | TGI (SW1573) [µM] | GI50 (WiDr) [µM] | TGI (WiDr) [µM] | CC50 (WiDr) [µM] | TGI (A2780) [µM] | CC50 (A2780) [µM]
CCCCCCC[C@H]1OC(=O)C[C@H]1OC1C=CCCC1 (some centres not stated) | 84 | 23 | 95 | 49 | – | – | – | – | –
CCCCCCC[C@H]1OC(=O)C[C@H]1OCc1ccccc1 | 63 | 52 | – | – | 44 | – | – | – | –
CCCCCCC[C@H]1OC(=O)C[C@H]1OC1CCCCC1 | 16 | 18 | 71 | 36 | 16 | 33 | 71 | 31 | 61
C=CC(CCCCC)O[C@@H]1CC(=O)O[C@@H]1CCCCCCC (some centres not stated) | 19 | 27 | 96 | 78 | 27 | 81 | 97 | 42 | 88
C#CC(CCCCCCC)O[C@@H]1CC(=O)O[C@@H]1CCCCCCC (some centres not stated) | 22 | 32 | 97 | 83 | 32 | 86 | – | 51 | 80
C=CCC(C)O[C@@H]1CC(=O)O[C@@H]1CCCCCCC (some centres not stated) | 48 | 33 | – | 83 | 39 | – | – | – | –
